ChEMBL document CHEMBL4020842, “Discovery of N1-(4-((7-Cyclopentyl-6-(dimethylcarbamoyl)-7 H-pyrrolo[2,3- d]pyrimidin-2-yl)amino)phenyl)- N8-hydroxyoctanediamide as a Novel Inhibitor Targeting Cyclin-dependent Kinase 4/9 (CDK4/9) and Histone Deacetlyase1 (HDAC1) against Malignant Cancer” (J Med Chem, 2018)
The source made the active and inactive calls. No cut-off for these calls is given here.

Assays:
A549 [1] = assay: Induction of apoptosis in human A549 cells assessed as early apoptotic cells at 10 uM after 48 hrs by annexin V-FITC/propidium iodide staining based flow cytometry (reference value: 0.41%); type: functional
NCI-H460 [2] = assay: Induction of apoptosis in human NCI-H460 cells assessed as necrotic cells at 5 uM after 48 hrs by annexin V-FITC/propidium iodide staining based flow cytometry (reference value: 1.34%); type: functional
[3] = Clearance in Sprague-Dawley rat at 20 mg/kg, po administered as single dose by HPLC analysis; type: ADME, organism-based; conditions: in vivo
CDK4/CDK9 (Homo sapiens) = CDK4/CDK9 (Homo sapiens) (UniProt P11802+P50750); assay: Inhibition of CDK4/CDK9 in human Hep3B cells assessed as reduction in Rb phosphorylation at Ser807/811 residues at 1 uM after 48 hrs by Western blot method; type: cell-based
A549 [4] = assay: Cytotoxicity against human A549 cells assessed as reduction in cell viability after 72 hrs by CCK8 assay; type: functional, cell-based; conditions: A549, 72 h
NCI-H460 [5] = assay: Induction of apoptosis in human NCI-H460 cells assessed as live cells at 1 uM after 48 hrs by annexin V-FITC/propidium iodide staining based flow cytometry (reference value: 97.3%); type: functional
[6] = Clearance in Sprague-Dawley rat at 20 mg/kg, iv administered as single dose by HPLC analysis; type: ADME, organism-based; conditions: in vivo
NCI-H460 [7] = assay: Induction of apoptosis in human NCI-H460 cells assessed as live cells at 10 uM after 48 hrs by annexin V-FITC/propidium iodide staining based flow cytometry (reference value: 97.3%); type: functional
Hep 3B2 [8] = assay: Induction of apoptosis in human Hep3B cells assessed as live cells at 1 uM after 48 hrs by annexin V-FITC/propidium iodide staining based flow cytometry (reference value: 97.9%); type: functional
MDA-MB-231 [9] = assay: Induction of apoptosis in human MDA-MB-231 cells assessed as early apoptotic cells at 10 uM after 48 hrs by annexin V-FITC/propidium iodide staining based flow cytometry (reference value: 0.4%); type: functional
Histone deacetylase 1 [10] = biological target: T1, Histone deacetylase 1 (Homo sapiens, UniProt Q13547); assay: Inhibition of HDAC1 in human HepG2 cells assessed as increase in acetylated-histone H3 level at 1 to 5 uM after 48 hrs by Western blot method; type: cell-based
Histone deacetylase 1 [11] = biological target: T1, Histone deacetylase 1; assay: Inhibition of HDAC1 in human MDA-MB-231 cells assessed as increase in acetylated-histone H3 level at 1 to 5 uM after 48 hrs by Western blot method; type: cell-based
[12] = Clearance in Sprague-Dawley rat at 20 mg/kg, ip administered as single dose by HPLC analysis; type: ADME, organism-based; conditions: in vivo
Mus musculus = assay: Toxicity in Balb/c mouse assessed as weight loss at 45 to 130 mg/kg, ip for 16 consecutive days; type: organism-based; conditions: in vivo
Histone deacetylase 1 [13] = biological target: T1, Histone deacetylase 1; assay: Inhibition of HDAC1 in human NCI-H460 cells assessed as increase in p53 phosphorylation at Ser15 residue at 1 to 5 uM after 48 hrs by Western blot method; type: cell-based
HepG2 [14] = assay: Induction of apoptosis in human HepG2 cells assessed as late apoptotic cells at 1 uM after 48 hrs by annexin V-FITC/propidium iodide staining based flow cytometry (reference value: 0.64%); type: functional
Hep 3B2 [15] = assay: Downregulation of Cyclin-D1 protein expression in human Hep3B cells after 48 hrs by Western blot method; type: functional, cell-based
Outline: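 Treated cells were lysed and CDK4 and cyclin D1 protein levels were assessed by Western blot.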

Hep 3B2 [16] = assay: Downregulation of CDK4 protein expression in human Hep3B cells after 48 hrs by Western blot method; type: functional, cell-based
A549 [17] = assay: Cell cycle arrest in human A549 cells assessed as accumulation at G0/G1 phase at 625 nM after 24 hrs by propidium iodide staining based flow cytometry; type: functional
Outline: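 Cells were exposed for 24 h to a range of concentrations (625 nM, 2.5 and 10 µM), with DMSO vehicle as control. They were then stained with propidium iodide and analysed by flow cytometry to obtain the percentages of cells in G0/G1, S and G2 phases.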

MDA-MB-231 [18] = assay: Induction of apoptosis in human MDA-MB-231 cells assessed as necrotic cells at 1 uM after 48 hrs by annexin V-FITC/propidium iodide staining based flow cytometry (reference value: […]); type: functional
HepG2 [19] = assay: Cytotoxicity against human HepG2 cells assessed as reduction in cell viability after 72 hrs by CCK8 assay; type: functional, cell-based; conditions: HepG2, 72 h
HepG2 [20] = assay: Induction of apoptosis in human HepG2 cells assessed as early apoptotic cells at 1 uM after 48 hrs by annexin V-FITC/propidium iodide staining based flow cytometry (reference value: 0.3%); type: functional
[21] = Half life in Sprague-Dawley rat at 20 mg/kg, iv administered as single dose by HPLC analysis; type: ADME, organism-based; conditions: in vivo
[22] = Tmax in Sprague-Dawley rat at 20 mg/kg, ip administered as single dose by HPLC analysis; type: ADME, organism-based; conditions: in vivo
[23] = Oral bioavailability in Sprague-Dawley rat at 20 mg/kg administered as single dose by HPLC analysis; type: ADME, organism-based; conditions: in vivo
Histone deacetylase 1 [24] = biological target: T1, Histone deacetylase 1; assay: Inhibition of HDAC1 in human T47D cells assessed as increase in acetylated-histone H3 level at 1 to 5 uM after 48 hrs by Western blot method; type: cell-based
Hep 3B2 [25] = assay: Induction of apoptosis in human Hep3B cells assessed as reduction in Bcl2 protein expression after 48 hrs by Western blot method; type: functional, cell-based
Outline: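 Cells were treated with or without compound and control for 48 h, then lysed. Bcl-2 and cleaved caspase 3 were assessed by Western blot.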

4T1 = assay: Antitumor activity against mouse Fluc-labeled 4T1 cells implanted in Balb/c mouse assessed as tumor growth inhibition at 130 mg/kg, po administered daily via gavage for 18 days by bioluminescence assay relative to control; type: functional; conditions: 4T1, po, 432 h, read-out: TGI
[26] = Tmax in Sprague-Dawley rat at 20 mg/kg, po administered as single dose by HPLC analysis; type: ADME, organism-based; conditions: in vivo
[27] = biological target: CDK6/cyclin D3 (Homo sapiens) (UniProt P30281+Q00534); assay: Inhibition of recombinant human full length N-terminal 6His-tagged CDK6/N-terminal GST-tagged Cyclin-D3 co-expressed in sf21 cells at 1 uM using histone H1 substrate in presence of [gamma33P]ATP after 10 mins by scintillation counting method relative to control
MDA-MB-231 [28] = assay: Cytotoxicity against human MDA-MB-231 cells assessed as reduction in cell viability after 72 hrs by CCK8 assay; type: functional, cell-based; conditions: MDA-MB-231, 72 h
A549 [29] = assay: Induction of apoptosis in human A549 cells after 48 hrs by annexin V-FITC/propidium iodide staining based flow cytometry; type: functional, cell-based
T47D = assay: Induction of apoptosis in human T47D cells after 48 hrs by annexin V-FITC/propidium iodide staining based flow cytometry; type: functional, cell-based
[30] = biological target: CDK9/cyclin T1 (Homo sapiens) (UniProt O60563+P50750); assay: Inhibition of recombinant human full length C-terminal 6His-tagged CDK9/Cyclin-T1 co-expressed in baculovirus infected sf21 cells at 1 uM using PDKtide substrate in presence of [gamma33P]ATP after 10 mins by scintillation counting method relative to control
A549 [31] = assay: Induction of apoptosis in human A549 cells assessed as necrotic cells at 1 uM after 48 hrs by annexin V-FITC/propidium iodide staining based flow cytometry (reference value: […]%); type: functional

T1 sequence (Q13547 whole entry): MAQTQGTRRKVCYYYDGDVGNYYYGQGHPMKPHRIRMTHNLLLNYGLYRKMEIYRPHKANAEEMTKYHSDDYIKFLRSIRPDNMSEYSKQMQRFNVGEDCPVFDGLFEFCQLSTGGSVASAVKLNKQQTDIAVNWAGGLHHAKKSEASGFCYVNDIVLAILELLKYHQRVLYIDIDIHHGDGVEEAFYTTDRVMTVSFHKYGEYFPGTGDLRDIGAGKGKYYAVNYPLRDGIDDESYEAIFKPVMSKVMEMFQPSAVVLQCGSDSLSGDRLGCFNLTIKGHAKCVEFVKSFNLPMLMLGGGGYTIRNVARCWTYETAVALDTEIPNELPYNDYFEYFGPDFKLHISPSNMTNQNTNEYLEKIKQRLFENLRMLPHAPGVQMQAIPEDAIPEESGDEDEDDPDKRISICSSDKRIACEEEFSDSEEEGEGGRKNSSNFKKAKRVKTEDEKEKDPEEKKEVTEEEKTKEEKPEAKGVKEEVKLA
CDK4/CDK9 (Homo sapiens), sequence (P11802 whole entry, looked up): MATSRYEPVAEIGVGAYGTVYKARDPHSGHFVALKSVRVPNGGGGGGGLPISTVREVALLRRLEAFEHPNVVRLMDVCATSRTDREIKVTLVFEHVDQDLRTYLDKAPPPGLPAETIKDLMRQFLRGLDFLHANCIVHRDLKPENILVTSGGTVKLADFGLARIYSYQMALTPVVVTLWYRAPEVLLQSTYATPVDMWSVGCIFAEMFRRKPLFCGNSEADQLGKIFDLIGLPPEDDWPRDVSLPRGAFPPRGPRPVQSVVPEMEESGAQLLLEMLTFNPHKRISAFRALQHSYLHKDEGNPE
CDK4/CDK9 (Homo sapiens), sequence (P50750 whole entry, looked up): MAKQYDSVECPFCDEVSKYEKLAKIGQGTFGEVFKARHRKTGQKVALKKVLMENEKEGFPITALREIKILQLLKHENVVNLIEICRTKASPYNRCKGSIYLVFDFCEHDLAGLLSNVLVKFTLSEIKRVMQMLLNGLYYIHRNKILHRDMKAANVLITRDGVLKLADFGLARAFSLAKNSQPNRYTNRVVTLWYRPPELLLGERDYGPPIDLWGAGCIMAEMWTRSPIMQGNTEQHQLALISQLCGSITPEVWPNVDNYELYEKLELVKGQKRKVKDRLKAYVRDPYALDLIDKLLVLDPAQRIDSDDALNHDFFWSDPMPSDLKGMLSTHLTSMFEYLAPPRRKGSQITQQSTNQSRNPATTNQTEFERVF

- CL/F [3]: 344 mL/min/kg
- inhibition (CDK4/CDK9 (Homo sapiens)): Active
- clearance [6]: 69 mL/min/kg
- inhibition (Histone deacetylase 1 [10]): Active
- inhibition (Histone deacetylase 1 [11]): Active
- CL/F [12]: 210 mL/min/kg
- inhibition (Histone deacetylase 1 [13]): Active
- half-life [21]: 10.8 h
- Tmax [22]: 0.262 h
- bioavailability [23]: 18.4%
- inhibition (Histone deacetylase 1 [24]): Active
- Tmax [26]: 1.8 h
- inhibition [27]: 70%
- inhibition [30]: 97%
Compound: CN(C)C(=O)c1cc2cnc(Nc3ccc(NC(=O)CCCCCCC(=O)NO)cc3)nc2n1C1CCCC1
- Activity (A549 [1]): 5.95%
- Activity (NCI-H460 [2]): 3.88%
- IC50 (A549 [4]): 1330 nM
- Activity (NCI-H460 [5]): 97%
- Activity (NCI-H460 [7]): 79.6%
- Activity (Hep 3B2 [8]): 85.8%
- Activity (MDA-MB-231 [9]): 5.09%
- Activity (Mus musculus): Non-Toxic
- Activity (HepG2 [14]): 6.07%
- Activity (Hep 3B2 [15]): Dose-dependent effect
- Activity (Hep 3B2 [16]): Dose-dependent effect
- Activity (A549 [17]): Active
- Activity (MDA-MB-231 [18]): 1.65%
- IC50 (HepG2 [19]): 3370 nM
- Activity (HepG2 [20]): 2.6%
- Activity (Hep 3B2 [25]): Active
- inhibition in vivo at 130 mg/kg (4T1): 79.3%
- IC50 (MDA-MB-231 [28]): 1860 nM
- Activity (A549 [29]): Dose-dependent effect
- Activity (T47D): Dose-dependent effect
- Activity (A549 [31]): 6.67%
